Measurements taken from PubChem BioAssay AID602434 (Sanford-Burnham Center for Chemical Genomics, 2012).

Target: CHO-CHOP luciferase reporter, UPR activation, luminescence
Experiment: PERK-eIF2a-CHOP reporter activation – CHO-CHOP cells, luciferase luminescence, set 3, SAR follow-up (AID 602434)
Summary of the method: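 Times: 16-18 h seeding, 6 h treatment at 37 °C; Test system: CHO cell line stably carrying CHOP-driven luciferase reporter; Benchmarks: tunicamycin 10 µg/mL final as high control, DMSO wells as low control; Detection: luminescence with Steady-Glo luciferase reagent.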

SMILES	EC50
O=C(Nc1ccc(S(=O)(=O)N2CCC(Cl)CC2)cc1)c1ccc([N+](=O)[O-])o1	785 nM
CC(C)(C)C1CCN(S(=O)(=O)c2ccc(NC(=O)c3ccc([N+](=O)[O-])o3)cc2)CC1	652 nM
CC1(C)CCN(S(=O)(=O)c2ccc(NC(=O)c3ccc([N+](=O)[O-])o3)cc2)CC1	765 nM
O=C(Nc1ccc(S(=O)(=O)N2CCCCC2)cc1)c1ccc([N+](=O)[O-])o1	741 nM
CC1CCN(S(=O)(=O)c2ccc(NC(=O)c3ccc([N+](=O)[O-])o3)cc2)CC1	761 nM
O=C(Nc1ccc(S(=O)(=O)N2CCC(F)CC2)cc1)c1ccc([N+](=O)[O-])o1	435 nM
